The values below come from ChEMBL document CHEMBL4680287, “Ibrexafungerp: An orally active β-1,3-glucan synthesis inhibitor” (Bioorg Med Chem Lett, 2021).

In brackets after ≈: the same amount, converted by molar mass.

For assay [1], the system named is Aspergillus fumigatus. Description: Antifungal activity against Aspergillus fumigatus MF5668 infected in DBA/2N mouse assessed as mean survival time at 0.125 mg/kg, ip bid administered for 7 days starting from 15 to 30 mins post infection and measured up to 21 days. Format: functional. The note with it: time 7 day. The method, boiled down: (§1)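 DBA/2N mice were challenged IV with A. fumigatus MF5668 at 6.7 x 10^5 CFU/mouse, then dosed IP twice daily for 7 days. Survival was followed over a 21-day model, and mean survival time in days was recorded per dose group. A sham-treated control group was run alongside.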

Assay [2] concerns Candida albicans. Description: Antifungal activity against Candida albicans MY1055 infected in ip dosed DBA/2 mouse model of disseminated candidiasis assessed as reduction in fungal burden in kidney administered bid for 7 days by TOKA. Format: functional. The note with it: 168 h, time 7 day. The method, boiled down:
(§2)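 Murine disseminated candidiasis model (TOKA) in mice challenged with C. albicans MY1055 at 2.44 x 10^4 CFU/mouse. Dosed PO, or IP where stated. Kidneys collected aseptically 7 days after challenge and CFUs/g counted. Change in log CFU/g is relative to sham-treated controls; significance by two-tailed t test. Clearance is the percentage of kidneys below the detection limit.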

Assay [3] has as its system Aspergillus fumigatus. Put plainly: Antifungal activity against Aspergillus fumigatus MF5668 infected in DBA/2N mouse assessed as mouse survival at 0.125 mg/kg, ip bid administered for 7 days starting from 15 to 30 mins post infection and measured up to 21 days relative to control. In kind it is functional. The note with it: 168 h, time 7 day. The method, boiled down: (§3)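 DBA/2N mice were infected IV with A. fumigatus MF5668 (6.7 x 10^5 CFU/mouse) and treated IP bid for 7 days. Percent survival per dose group was scored at the end of the 21-day survival model and compared with the sham-treated control group.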

The subject of assay [4] is Candida albicans. Description: Antifungal activity against Candida albicans MY1055 infected in DBA/2 mouse model of disseminated candidiasis assessed as reduction in fungal burden in kidney by measuring log change in colony forming units at 0.5 mg/kg, ip bid for 7 days by TOKA. The note with it: time 7 day. In kind it is functional. In a few lines:
as §2

Assay [5] concerns Candida albicans. Description: Antifungal activity against Candida albicans MY1055 infected in DBA/2 mouse model of disseminated candidiasis assessed as reduction in fungal burden in kidney by measuring log change in colony forming units at 0.0078 mg/kg, ip bid for 7 days by TOKA. Format: functional. The note with it: time 7 day. The method, boiled down:
as §2

The subject of assay [6] is Aspergillus fumigatus. Put plainly: Antifungal activity against Aspergillus fumigatus MF5668 infected in ip dosed DBA/2N mouse assessed as 90% mouse survival administered bid administered for 7 days starting from 15 to 30 mins post infection and measured up to 21 days. Format: functional. As to conditions: 168 h, time 7 day.
The test system of assay [7] is Aspergillus fumigatus. Put plainly: Antifungal activity against Aspergillus fumigatus MF5668 infected in ip dosed DBA/2N mouse assessed as 50% mouse survival administered bid administered for 7 days starting from 15 to 30 mins post infection and measured up to 21 days. The note with it: 168 h.
The test system of assay [8] is Aspergillus fumigatus. Description: Antifungal activity against Aspergillus fumigatus MF5668 infected in DBA/2N mouse assessed as mouse survival at 0.03 mg/kg, ip bid administered for 7 days starting from 15 to 30 mins post infection and measured up to 21 days relative to control. Format: functional. As to conditions: 168 h, time 7 day. The method, boiled down: as §3

The test system of assay [9] is Candida albicans. Put plainly: Antifungal activity against Candida albicans MY1055 infected in DBA/2 mouse model of disseminated candidiasis assessed as reduction in fungal burden in kidney by measuring log change in colony forming units at 0.03 mg/kg, ip bid for 7 days by TOKA. In kind it is functional. As to conditions: time 7 day. In a few lines:
as §2

Assay [10] relates to Candida albicans. Description: Antifungal activity against Candida albicans MY1055 assessed as fungal growth inhibition measured after 24 hrs by liquid microdilution method. Format: functional. In a few lines: (§4)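 Broth microdilution per CLSI protocols in RPMI medium. Read-out is the MIC, the lowest concentration completely inhibiting fungal growth. Run without serum and with added serum.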
In general terms: In broth dilution the organism is exposed to a series of concentrations in liquid medium.

Assay [11] concerns Candida albicans. Description: Antifungal activity against Candida albicans MY1055 infected in DBA/2 mouse model of disseminated candidiasis assessed as reduction in fungal burden in kidney by measuring log change in colony forming units at […], po bid for 7 days by TOKA. In kind it is functional. As to conditions: time 7 day. In a few lines:
as §2

Assay [12] relates to Aspergillus fumigatus. Put plainly: Antifungal activity against Aspergillus fumigatus MF5668 assessed inhibition of fungal growth by measuring morphological changes measured after 24 hrs by microscopy. Format: functional. The note with it: read-out: MEC. In a few lines:
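Microdilution per CLSI protocols in RPMI medium. Read-out is the minimum effective concentration (MEC). Run without serum and with 50% human serum.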

Assay [13] is described as follows: Inhibition of beta-1,3-glucan synthase in Candida albicans MY1055 microsomal membrane assessed as inhibition of TCA-insoluble material formation using UDP-[3H]-glucose as substrate incubated for 2 hrs in presence of GTP by radioactivity-based assay. In kind it is microsomes, Microsome. The method, boiled down:
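GS IC50 measured using Candida albicans MY1055 microsomal membrane fragments as the enzyme source.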

Assay [14] concerns Candida albicans. Description: Antifungal activity against Candida albicans MY1055 infected in DBA/2 mouse model of disseminated candidiasis assessed as reduction in fungal burden in kidney by measuring log change in colony forming units at 0.125 mg/kg, po bid for 7 days by TOKA. In kind it is functional. As to conditions: time 7 day. The method, boiled down:
as §2

Assay [15] deals with Aspergillus fumigatus. Put plainly: Antifungal activity against Aspergillus fumigatus MF5668 infected in DBA/2N mouse assessed as mouse survival at 2 mg/kg, ip bid administered for 7 days starting from 15 to 30 mins post infection and measured up to 21 days relative to control. In kind it is functional. The note with it: 168 h, time 7 day. The method, boiled down:
as §3

Assay [16] deals with Aspergillus fumigatus. Description: Antifungal activity against Aspergillus fumigatus MF5668 infected in DBA/2N mouse assessed as mouse survival at 0.5 mg/kg, ip bid administered for 7 days starting from 15 to 30 mins post infection and measured up to 21 days relative to control. In kind it is functional. The note with it: 168 h, time 7 day. The method, boiled down: as §3

The test system of assay [17] is Aspergillus fumigatus. Description: Antifungal activity against Aspergillus fumigatus MF5668 infected in DBA/2N mouse assessed as mean survival time at 0.03 mg/kg, ip bid administered for 7 days starting from 15 to 30 mins post infection and measured up to 21 days. The note with it: time 7 day. In kind it is functional. The method, boiled down: as §1
Assay [18] relates to Candida albicans. Put plainly: Antifungal activity against Candida albicans MY1055 assessed as fungal growth inhibition measured after 24 hrs in presence of 50% mouse serum by liquid microdilution method. In kind it is functional. The method, boiled down: as §4
In assay [19] the test system is Candida albicans. Put plainly: Antifungal activity against Candida albicans MY1055 infected in DBA/2 mouse model of disseminated candidiasis assessed as reduction in fungal burden in kidney by measuring log change in colony forming units at 0.03 mg/kg, po bid for 7 days by TOKA. Format: functional. The note with it: time 7 day. The method, boiled down:
as §2

Assay [20] concerns Candida albicans. Put plainly: Antifungal activity against Candida albicans MY1055 infected in DBA/2 mouse model of disseminated candidiasis assessed as reduction in fungal burden in kidney by measuring log change in colony forming units at 0.125 mg/kg, ip bid for 7 days by TOKA. Format: functional. The note with it: time 7 day. In a few lines:
as §2

One may read the ED50 as the dose at which the effect has come halfway, by size or by number of responders. As usually defined, the MIC is the least concentration at which growth counts as inhibited. Broadly, the IC50 is the point on the concentration scale where inhibition reaches its midpoint. Take `CC[C@H](C)C[C@H](C)CCCCCCCCC(=O)N[C@H]1C[C@@H](O)[C@@H](NCCN)NC(=O)[C@@H]2[C@@H](O)CCN2C(=O)[C@H]([C@H](O)CCN)NC(=O)[C@H]([C@H](O)[C@@H](O)c2ccc(O)cc2)NC(=O)[C@@H]2C[C@@H](O)CN2C(=O)[C@H]([C@@H](C)O)NC1=O` [CASPOFUNGIN]: the figures for the MST with Aspergillus fumigatus [1] and in the assay on Aspergillus fumigatus [17] were 14.7 days and 13.1 days, respectively. The ED99 with Candida albicans [2] is < 0.0001 mg/kg. In addition, the survival at 0.125 mg/kg in the assay on Aspergillus fumigatus [3] came to 60%. Also, the Activity with Candida albicans [4] is -3.96 deltalog10CFU; with Candida albicans [5], -3.62 deltalog10CFU; with Candida albicans [9], -3.28 deltalog10CFU; in the assay with Candida albicans [11], -4.2 deltalog10CFU; in the assay with Candida albicans [14] it was -4.2 deltalog10CFU; in the assay with Candida albicans [19] it was -2.3 deltalog10CFU. The Activity in the assay on Candida albicans [20] is given as -4 deltalog10CFU. In the assay with Aspergillus fumigatus [6], the ED90 was 0.83 mg/kg. In the assay on Aspergillus fumigatus [7], the 50% effective dose (ED50) stood at 0.07 mg/kg. For the same molecule, the survival at 0.03 mg/kg in the assay on Aspergillus fumigatus [8] worked out at 50%. The minimum inhibitory concentration (MIC) in the assay on Candida albicans [10] came to 0.06 µg/mL (≈ 0.0549 µM); in the assay on Candida albicans [18], 0.25 µg/mL. Besides, the minimal effective concentration in the assay on Aspergillus fumigatus [12] was < 0.03 µg/mL. In addition, the IC50 in assay [13] was 0.001 µg/mL. Moreover, the survival at 2 mg/kg in the assay on Aspergillus fumigatus [15] came to 90%. Besides, in the assay on Aspergillus fumigatus [16], the survival at 0.5 mg/kg was determined as 90%.
